The test system of assay [1] is MCF7. In words: Antiproliferative activity against ER expressing human MCF7 cells after 72 hrs by MTT assay. It counts as functional, cell-based. The following applies: MCF7, 72 h. The essentials: (§1)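 Cells seeded at 2.5×10^4 cells/mL, held 24 h at 37°C, then dosed from ethanol stocks over 1 nM–100 μM for 72 h; vehicle 1% v/v ethanol. MTT added to 1 mg/mL final, 2 h in dark at 37°C, DMSO solubilisation 20 min RT, absorbance read. Viability set relative to untreated controls; IC50 from % viability vs concentration. Triplicate wells, ≥3 experiments, mean ± SEM. MCF-7 grown in MEM with 10% FBS, 2 mM glutamine and 1% non-essential amino acids; MDA-MB-231 grown in DMEM with 10% FBS and 2 mM glutamine.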
On the technique in general: Tetrazolium dyes change colour on reduction, which living cells bring about.

In assay [2] the test system is MDA-MB-231. Description: Antiproliferative activity against ER-independent human MDA-MB-231 cells after 72 hrs by MTT assay. The following applies: MDA-MB-231, 72 h. Type of assay: functional, cell-based. In short, it runs like this: as §1
The test system of assay [3] is MDA-MB-231. Description: Antiproliferative activity against ER-independent human MDA-MB-231 cells assessed as cell death at 10 uM after 72 hrs by LDH assay.
The species named for a further assay is Bos taurus. In words: Inhibition of bovine tubulin polymerization at 10 uM after 60 mins by spectrophotometric analysis. In short, it runs like this:
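Purified bovine brain tubulin in G-PEM buffer (80 mM PIPES pH 6.9, 0.5 mM MgCl2, 1 mM EGTA, 1 mM GTP, 10.2% glycerol) was mixed with drug at 10 μM or 1% ethanol vehicle. Assembly was started by warming from 4 to 37°C and turbidity read at 340 nm every 30 s for 60 min at 37°C. Run in triplicate.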

Assay [4] concerns MCF7. In words: Effect on microtubule network in human MCF7 cells assessed as microtubule depolymerization at 500 nM after 16 hrs by confocal microscopic analysis. Type of assay: functional, cell-based. The essentials: (§2)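 MCF-7 cells seeded at 1×10^5 per well on chamber glass slides, exposed 16 h (vehicle 1% v/v ethanol). Permeabilised with 0.1% Triton X-100 in PBS, fixed in methanol 30 min at -20°C, blocked in 5% BSA. Stained with DM1A anti-tubulin (1:20, 1 h RT), then FITC rabbit anti-mouse (1:200, 1 h RT). Mounted with DAPI and imaged by confocal microscopy; three separate experiments.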

In assay [5] the test system is MCF7. In words: Antimitotic activity in human MCF7 cells assessed as mitotic catastrophe at 500 nM after 16 hrs using DAPI staining based immunofluorescence analysis. It counts as functional, cell-based. In short, it runs like this: as §2
The test system of assay [6] is MCF7. In words: Cell cycle arrest in human MCF7 cells assessed as accumulation at sub-G1 phase at 500 nM after 48 hrs by propidium iodide staining based flow cytometric analysis (reference value: 1.65+/-0.38%). It counts as functional. For orientation: Flow cytometry measures light scatter and fluorescence of single cells or particles in a stream.
Assay [7] deals with MCF7. In words: Cell cycle arrest in human MCF7 cells assessed as accumulation at G1 phase at 500 nM after 48 hrs by propidium iodide staining based flow cytometric analysis (reference value: 60.22+/-3.1%). It counts as functional.
Assay [8] relates to MCF7. Description: Cell cycle arrest in human MCF7 cells assessed as accumulation at S phase at 500 nM after 48 hrs by propidium iodide staining based flow cytometric analysis (reference value: 8.77+/-0.9%). Type of assay: functional.
The test system of assay [9] is MCF7. Description: Cell cycle arrest in human MCF7 cells assessed as accumulation at G2/M phase at 500 nM after 48 hrs by propidium iodide staining based flow cytometric analysis (reference value: 52.02+/-5.9%). It counts as functional.
Assay [10] concerns MCF7. In words: Cell cycle arrest in human MCF7 cells assessed as appearance of polyploidy at 500 nM after 48 hrs by propidium iodide staining based flow cytometric analysis (reference value: 8.33+/-2.5%). It counts as functional.
Assay [11] has as its system MCF7. Description: Antiproliferative activity against ER expressing human MCF7 cells assessed as cell death at 10 uM after 72 hrs by LDH assay.
Assay [12] concerns MCF7. Description: Effect on microtubule network in human MCF7 cells assessed as microtubule depolymerization at 100 nM after 16 hrs by confocal microscopic analysis. It counts as functional, cell-based. The essentials: as §2
Assay [13] concerns MCF7. Description: Antimitotic activity in human MCF7 cells assessed as mitotic catastrophe at 100 nM after 16 hrs using DAPI staining based immunofluorescence analysis. It counts as functional, cell-based. The essentials:
as §2

Assay [14] concerns MCF7. In words: Cell cycle arrest in human MCF7 cells assessed as accumulation at sub-G1 phase at 100 nM after 48 hrs by propidium iodide staining based flow cytometric analysis (reference value: 1.65+/-0.38%). It counts as functional.
The subject of assay [15] is MCF7. In words: Cell cycle arrest in human MCF7 cells assessed as accumulation at G1 phase at 100 nM after 48 hrs by propidium iodide staining based flow cytometric analysis (reference value: 60.22+/-3.1%). It counts as functional.
Assay [16] deals with MCF7. In words: Cell cycle arrest in human MCF7 cells assessed as accumulation at S phase at 100 nM after 48 hrs by propidium iodide staining based flow cytometric analysis (reference value: 8.77+/-0.9%). It counts as functional.
For assay [17], the system named is MCF7. In words: Cell cycle arrest in human MCF7 cells assessed as accumulation at G2/M phase at 100 nM after 48 hrs by propidium iodide staining based flow cytometric analysis (reference value: 52.02+/-5.9%). It counts as functional.
The subject of assay [18] is MCF7. In words: Cell cycle arrest in human MCF7 cells assessed as appearance of polyploidy at 100 nM after 48 hrs by propidium iodide staining based flow cytometric analysis (reference value: 8.33+/-2.5%). It counts as functional.

SMILES strings stand for the structures. Activity calls are given as the source filed them. No cut-off for these calls is given here.

The term IC50 denotes the concentration at which inhibition is half-maximal. The low end stands for greater potency, the high end for weaker potency. For the molecule `COc1cc(N2C(=O)[C@H](c3ccccc3)[C@H]2c2ccc(OC)c(OC)c2OC)cc(OC)c1OC`, the IC50 in the assay on MCF7 [1] stood at 1.12 µM; in the assay with MDA-MB-231 [2], 1.96 µM. Besides, in the assay on MDA-MB-231 [3], the Activity is on record as 6.1%.

In the assay with MCF7 [1], `COc1cc(N2C(=O)C(c3ccccc3)C2(c2ccccc2)c2ccccc2)cc(OC)c1OC` (stereo unspecified) had an IC50 of 3.84 µM. That is a single-digit micromolar value.

Regarding `COc1ccc(C2(c3ccccc3)C(c3ccccc3)C(=O)N2c2cc(OC)c(OC)c(OC)c2)cc1` (stereo unspecified), the 50% inhibitory concentration (IC50) with MCF7 [1] amounted to 0.43 µM.

`COc1ccc(C2(c3ccc(OC)cc3)C(c3ccccc3)C(=O)N2c2cc(OC)c(OC)c(OC)c2)cc1` (stereo unspecified) had a 50% inhibitory concentration (IC50) in the assay with MCF7 [1] of 0.64 µM.

For the molecule `CCOc1ccc([C@@H]2[C@@H](c3ccccc3)C(=O)N2c2cc(OC)c(OC)c(OC)c2)cc1` (relative stereo), the values for the half-maximal inhibitory concentration (IC50) in the assay on MCF7 [1] and in the assay on MDA-MB-231 [2] were 0.22 µM and 0.83 µM, respectively. Also, the inhibition result in the assay filed under Bos taurus is “Active”. Moreover, the result in the assay with MCF7 [4] and in the assay with MCF7 [5] was Active. For the same molecule, the Activity was found to be 13.97% in the assay with MCF7 [6]; 21.18% in the assay with MCF7 [7]; 9.49% in the assay on MCF7 [8]; 47.53% with MCF7 [9]; 7.4% in the assay on MCF7 [10]; 5.4% in the assay with MDA-MB-231 [3].

In the case of `COc1cc(N2C(=O)[C@H](c3ccccc3)[C@H]2c2ccc(F)cc2)cc(OC)c1OC` (relative stereo), the values for the half-inhibitory concentration (IC50) in the assay with MCF7 [1] and in the assay on MDA-MB-231 [2] were 0.35 µM and 1.14 µM, respectively. For the same molecule, in the assay with MDA-MB-231 [3], the Activity worked out at 0%.

For the molecule `COc1cc(N2C(=O)[C@H](c3ccccc3)[C@H]2c2ccc(N(C)C)cc2)cc(OC)c1OC` (relative stereo), the IC50 with MCF7 [1] stood at 0.85 µM; with MDA-MB-231 [2], 5.66 µM. The Activity in the assay on MCF7 [11] was 10.4%.

With `COc1cc(OC)c([C@@H]2[C@@H](c3ccccc3)C(=O)N2c2cc(OC)c(OC)c(OC)c2)c(OC)c1` (relative stereo), the IC50 came out at 18.7 µM in the assay on MCF7 [1] and 5.74 µM with MDA-MB-231 [2]. The Activity with MDA-MB-231 [3] was 0%.

`COc1cc([C@@H]2[C@@H](c3ccccc3)C(=O)N2c2cc(OC)c(OC)c(OC)c2)cc(OC)c1OC` (relative stereo): the IC50 in the assay with MCF7 [1] came out at 69.8 µM; with MDA-MB-231 [2] it was 65.6 µM. The Activity with MDA-MB-231 [3] was 0%.

On to `COc1cc(OC)c([C@@H]2[C@@H](c3ccccc3)C(=O)N2c2cc(OC)c(OC)c(OC)c2)cc1OC` (relative stereo), for which the half-maximal inhibitory concentration (IC50) in the assay with MCF7 [1] turned out to be 46.9 µM; in the assay on MDA-MB-231 [2] it was 38.9 µM. Besides, the Activity in the assay on MDA-MB-231 [3] worked out at 0%.

As to `COc1ccc([C@@H]2[C@@H](c3ccccc3)C(=O)N2c2cc(OC)c(OC)c(OC)c2)cc1OC` (relative stereo), the figures for the IC50 in the assay on MCF7 [1] and in the assay with MDA-MB-231 [2] were 0.46 µM and 0.53 µM, respectively. For the same molecule, the Activity came out at 3% with MCF7 [11] and 0% in the assay on MDA-MB-231 [3].

`COc1ccc([C@@H]2[C@@H](c3ccccc3)C(=O)N2c2cc(OC)c(OC)c(OC)c2)cc1Br` (relative stereo) had a 50% inhibitory concentration (IC50) with MCF7 [1] of 1.42 µM.

Take `COc1cc(N2C(=O)[C@H](c3ccccc3)[C@H]2c2ccc3ccccc3c2)cc(OC)c1OC` (relative stereo): the IC50 in the assay on MCF7 [1] stood at 0.44 µM. This IC50 is about 3.2-fold lower than that of the molecule before.

`COc1ccc(/C=C/[C@@H]2[C@@H](c3ccccc3)C(=O)N2c2cc(OC)c(OC)c(OC)c2)cc1` (relative stereo) yielded a 50% inhibitory concentration (IC50) in the assay on MCF7 [1] of 1.99 µM.

As for `COc1ccc([C@@H]2[C@@H](c3ccccc3)C(=O)N2Cc2cc(OC)c(OC)c(OC)c2)cc1` (relative stereo), the half-maximal inhibitory concentration (IC50) with MCF7 [1] worked out at 38.6 µM. Against the preceding molecule, the IC50 is about 19-fold higher.

For the molecule `COc1ccc(/C=C\c2cc(OC)c(OC)c(OC)c2)cc1O` [COMBRETASTATIN A4], inhibition with MCF7 [1] was half-maximal at 0.005 µM (IC50). Moreover, in the assay listed under Bos taurus, the inhibition entry is “Active”. For the same molecule, the result in the assay on MCF7 [12] and in the assay on MCF7 [13] was Active. Moreover, the Activity in the assay with MCF7 [14] stood at 9.43%; with MCF7 [15] it was 23.57%; in the assay with MCF7 [16] it was 10.66%; in the assay with MCF7 [17], 52.02%; in the assay on MCF7 [18] it was 8.36%; with MCF7 [11], 5.5%. The Activity with MDA-MB-231 [3] is 4.3%.

The values above are taken from ChEMBL document CHEMBL1828551, “Synthesis, biochemical and molecular modelling studies of antiproliferative azetidinones causing microtubule disruption and mitotic catastrophe” (Eur J Med Chem, 2011).
